The test system of experiment [1] is MCF7. Kind of experiment: Cytotoxicity against human MCF7 cells after 3 days by sulforhodamine B assay. It is filed as functional, cell-based. As to conditions: MCF7, 72 h. An outline of the steps: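 Antiproliferative assay on MCF-7 breast cancer cells following a published protocol, with camptothecin as the positive control.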
In general terms: The SRB assay estimates cell density from bound dye.

The subject of experiment [2] is HT-29. The experiment in a line: Cytotoxicity against human HT-29 cells after 3 days by sulforhodamine B assay. It is filed as functional, cell-based. To be noted: HT-29, 72 h. An outline of the steps: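 Antiproliferative assay on HT-29 colon cancer cells following a protocol from earlier work, with paclitaxel as the positive control.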

As a reminder, the IC50 is the concentration needed to halve the response being measured. As for `COc1cc(O)c2c(=O)c3c(C)cc(O)cc3oc2c1`, the 50% inhibitory concentration (IC50) in experiment [1] and in experiment [2] was greater than 20 µM each time.

With `COC1=CC(=O)C[C@@H](C)[C@]12Oc1cc(OC)cc(OC)c1C2=O`, the IC50 in experiment [1] and in experiment [2] was greater than 20 µM throughout.

In the case of `COC1=CC(=O)C=C(C)[C@]12Oc1cc(OC)cc(OC)c1C2=O`, the half-inhibitory concentration (IC50) in experiment [1] and in experiment [2] was greater than 20 µM each time.

Take `O=C(OCCO)c1ccccc1`: the IC50 in experiment [1] and in experiment [2] was greater than 20 µM in each case.

In turn, `O=C1C(CO)=C[C@@H](O)[C@@H](O)[C@@H]1Br` gave a half-inhibitory concentration (IC50) in experiment [1] of 9.7 µM.

On to `O=C1C(CO)=C[C@@H](O)[C@@H](O)[C@@H]1Cl`, for which, in experiment [1], the IC50 is greater than 20 µM.

With `OCc1cc(O)cc(Cl)c1O`, 14.9 µM corresponded to half-maximal inhibition in experiment [1] (IC50).

On to `OCc1cc(O)cc(Br)c1O`, for which, in experiment [1], it took 8.4 µM to reach half-maximal inhibition (IC50).

For the molecule `O=C1C(CO)=C[C@@H](O)[C@@H](O)[C@H]1Cl`, the IC50 in experiment [1] was greater than 20 µM.

For `COc1cc(O)c(C(=O)c2c(C)cc(O)cc2OC)c(O)c1`, the IC50 in experiment [1] and in experiment [2] was greater than 20 µM in each case.

For `COc1cc(O)c(C(=O)c2c(C)cc(O)cc2OC)c(O)c1Cl`, the IC50 in experiment [1] and in experiment [2] was greater than 20 µM each time.

In experiment [1], `O=C1C(CO)=C[C@@H](O)[C@@H](O)[C@H]1Br` registered an IC50 of 9.7 µM.

For `Cc1cc(O)cc2oc3cc(Cl)cc(O)c3c(=O)c12`, the IC50 in experiment [1] was greater than 20 µM.

For the molecule `COc1cc(O)c2c(=O)c3c(C)cc(O)c(O)c3oc2c1`, the IC50 in experiment [1] and in experiment [2] was greater than 20 µM each time.

Take `OCC(O)c1ccccc1` (racemic): the IC50 in experiment [1] and in experiment [2] was greater than 20 µM in each case.

As to `Cc1cc(O)cc2oc(=O)c3c(O)cc(O)cc3c12` [ALTERNARIOL], the IC50 in experiment [1] and in experiment [2] was greater than 20 µM each time.

Turning to `CC[C@@]1(O)C(=O)OCc2c1cc1n(c2=O)Cc2cc3ccccc3nc2-1` [CAMPTOTHECIN], in experiment [1], half-maximal inhibition (IC50) required 0.073 µM.

Turning to `O=C1C(CO)=C[C@@H](O)[C@H]2O[C@@H]12` [EPOXYDON], the IC50 in experiment [1] amounted to 5.7 µM; in experiment [2], 14.1 µM.

Turning to `OCc1cc(O)ccc1O` [GENTISYL ALCOHOL], the IC50 was 17.1 µM in experiment [1] and 6.4 µM in experiment [2].

Regarding `COC1=CC(=O)C[C@@H](C)[C@]12Oc1c(Cl)c(OC)cc(OC)c1C2=O` [GRISEOFULVIN], the values for the IC50 in experiment [1] and in experiment [2] were 13.9 µM and greater than 20 µM, respectively.

Turning to `Cc1cc(O)cc2oc3cc(O)cc(O)c3c(=O)c12` [NORLICHEXANTHONE], the IC50 in experiment [1] and in experiment [2] was greater than 20 µM each time.

Turning to `CC(=O)O[C@H]1C(=O)[C@@]2(C)[C@H]([C@H](OC(=O)c3ccccc3)[C@]3(O)C[C@H](OC(=O)[C@H](O)[C@@H](NC(=O)c4ccccc4)c4ccccc4)C(C)=C1C3(C)C)[C@]1(OC(C)=O)CO[C@@H]1C[C@@H]2O` [PACLITAXEL], the IC50 in experiment [2] came to 0.0014 µM.

The record behind these values is ChEMBL document CHEMBL4118031, “Halogenated Compounds from Directed Fermentation of Penicillium concentricum, an Endophytic Fungus of the Liverwort Trichocolea tomentella” (J Nat Prod, 2017).
